Data: ChEMBL document CHEMBL4177549, “Malonylginsenosides with Potential Antidiabetic Activities from the Flower Buds of Panax ginseng” (J Nat Prod, 2017)
Active and inactive are the calls of the source. The calls are words filed in the database; no cut-off is given here.

Legend:
[1] = test system: L6; test: Induction of glucose consumption in differentiated rat L6 cells at 20 uM incubated for 12 hrs in presence of 0.5% bovine serum albumin and low-glucose by glucose oxidase method; type: functional, cell-based
Procedure, shortened: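 L6 myoblasts were grown in high-glucose DMEM with 10% FBS and then differentiated into myotubes in 2% FBS for 4−6 days. The myotubes were treated for 12 h in low-glucose (1000 mg/L) DMEM with 0.5% BSA. Medium glucose was measured by glucose oxidase. Consumption was calculated as the glucose in cell-free blank wells minus the glucose in wells with cells.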

[2] = biological target: AMPK alpha2/beta1/gamma1 (Homo sapiens, UniProt P54619+P54646+Q9Y478); test: Activation of recombinant AMPKalpha2beta1gamma1 (unknown origin) expressed in Escherichia coli BL21 in presence of CaMKKbeta (unknown origin) incubated for 45 mins in presence of substrate-1 peptide and ATP by HTRF assay
Chain of AMPK alpha2/beta1/gamma1 (P54646 whole entry): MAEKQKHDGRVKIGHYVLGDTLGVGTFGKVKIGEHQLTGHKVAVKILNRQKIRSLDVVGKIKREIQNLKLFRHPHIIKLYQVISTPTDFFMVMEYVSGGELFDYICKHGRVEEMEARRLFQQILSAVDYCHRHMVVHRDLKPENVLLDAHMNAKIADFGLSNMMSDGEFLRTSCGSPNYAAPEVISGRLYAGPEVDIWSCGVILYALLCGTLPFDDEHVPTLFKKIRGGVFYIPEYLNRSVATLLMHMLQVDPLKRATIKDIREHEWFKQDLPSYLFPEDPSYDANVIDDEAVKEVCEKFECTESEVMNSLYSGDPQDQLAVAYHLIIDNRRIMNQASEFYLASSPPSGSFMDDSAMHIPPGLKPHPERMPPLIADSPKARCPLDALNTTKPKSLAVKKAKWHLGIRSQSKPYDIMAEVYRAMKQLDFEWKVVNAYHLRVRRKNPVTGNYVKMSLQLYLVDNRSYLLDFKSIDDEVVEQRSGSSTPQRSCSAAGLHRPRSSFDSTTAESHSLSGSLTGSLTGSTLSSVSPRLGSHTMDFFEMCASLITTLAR
Chain of AMPK alpha2/beta1/gamma1 (P54619 whole entry): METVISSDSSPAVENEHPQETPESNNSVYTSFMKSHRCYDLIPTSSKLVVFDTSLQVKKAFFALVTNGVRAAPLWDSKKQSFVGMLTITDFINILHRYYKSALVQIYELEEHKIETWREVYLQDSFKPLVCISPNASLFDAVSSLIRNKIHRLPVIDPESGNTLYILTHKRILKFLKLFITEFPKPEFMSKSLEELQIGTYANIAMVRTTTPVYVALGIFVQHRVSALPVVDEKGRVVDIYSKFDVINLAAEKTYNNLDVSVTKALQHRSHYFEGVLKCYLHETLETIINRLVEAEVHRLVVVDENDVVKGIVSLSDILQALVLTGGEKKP
Chain of AMPK alpha2/beta1/gamma1 (Q9Y478 whole entry): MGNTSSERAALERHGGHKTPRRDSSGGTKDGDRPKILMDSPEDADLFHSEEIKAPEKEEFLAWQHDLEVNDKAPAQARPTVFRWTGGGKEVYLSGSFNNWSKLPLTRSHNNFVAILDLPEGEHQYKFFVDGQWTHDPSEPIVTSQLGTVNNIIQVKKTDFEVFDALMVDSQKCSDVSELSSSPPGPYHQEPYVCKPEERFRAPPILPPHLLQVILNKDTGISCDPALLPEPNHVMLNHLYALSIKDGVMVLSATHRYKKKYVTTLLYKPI

[3] = biological target: T1, AMPK alpha2/beta1/gamma1 (Homo sapiens) (UniProt P54646+P54619+Q9Y478); test: Activation of recombinant AMPKalpha2beta1gamma1 (unknown origin) expressed in Escherichia coli BL21 in presence of CaMKKbeta (unknown origin) incubated for 45 mins in presence of substrate-1 peptide and ATP by HTRF assay relative to untreated control
T1 sequence (P54619 whole entry partner): as the sequence (P54619 whole entry) above
T1 sequence (P54646 whole entry): as the sequence (P54646 whole entry) above
T1 sequence (Q9Y478 2-270 partner limits assumed): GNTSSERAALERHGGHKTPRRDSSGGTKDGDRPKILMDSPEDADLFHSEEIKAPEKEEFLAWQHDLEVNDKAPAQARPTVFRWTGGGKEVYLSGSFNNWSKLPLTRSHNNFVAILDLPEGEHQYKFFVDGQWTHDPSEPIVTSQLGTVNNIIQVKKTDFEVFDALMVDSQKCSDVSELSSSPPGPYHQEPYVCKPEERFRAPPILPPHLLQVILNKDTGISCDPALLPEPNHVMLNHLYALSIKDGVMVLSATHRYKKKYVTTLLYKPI

[4] = test system: L6; test: Induction of glucose consumption in differentiated rat L6 cells at 10 uM incubated for 12 hrs in presence of 0.5% bovine serum albumin and low-glucose by glucose oxidase method; type: functional, cell-based
Procedure, shortened: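 L6 myoblasts grown in high-glucose (4500 mg/L) DMEM with 10% FBS, then differentiated to myotubes in high-glucose DMEM with 2% FBS for 4−6 days. Compound added in 0.5% BSA low-glucose (1000 mg/L) DMEM for 12 h. Medium glucose read by glucose oxidase method. Consumption calculated as cell-free blank wells minus wells with cells.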

[5] = biological target: T1, AMPK alpha2/beta1/gamma1 (Homo sapiens); test: Activation of recombinant AMPKalpha2beta1gamma1 (unknown origin) expressed in Escherichia coli BL21 in presence of CaMKKbeta (unknown origin) at 10 uM incubated for 45 mins in presence of substrate-1 peptide and ATP by HTRF assay relative to untreated control

| SMILES | EC50 [2] [nM] | fold change (FC) [3] | Activity [5] | Activity [1] | Activity [4] |
| --- | --- | --- | --- | --- | --- |
| CC(C)=CCC[C@](C)(O[C@@H]1O[C@H](CO)[C@@H](O)[C@H](O)[C@H]1O)[C@H]1CC[C@]2(C)[C@@H]1[C@H](O)C[C@@H]1[C@@]3(C)CC[C@H](O)C(C)(C)[C@@H]3[C@@H](O[C@@H]3O[C@H](COC(=O)CC(=O)O)[C@@H](O)[C@H](O)[C@H]3O[C@@H]3O[C@@H](C)[C@H](O)[C@@H](O)[C@H]3O)C[C@]12C | – | – | – | Active | – |
| CC(C)=CCC[C@](C)(O[C@@H]1O[C@H](CO)[C@@H](O)[C@H](O)[C@H]1O)[C@H]1CC[C@]2(C)[C@@H]1[C@H](O)C[C@@H]1[C@@]3(C)CC[C@H](O[C@@H]4O[C@H](CO)[C@@H](O)[C@H](O)[C@H]4O[C@@H]4O[C@H](CO)[C@@H](O)[C@H](O)[C@H]4O)C(C)(C)[C@@H]3CC[C@]12C [GINSENOSIDE RD] | 16.8 to 2800 | – | – | – | – |
| CC(C)=CCC[C@](C)(O[C@@H]1O[C@H](CO[C@@H]2OC[C@H](O)[C@H](O)[C@H]2O)[C@@H](O)[C@H](O)[C@H]1O)[C@H]1CC[C@]2(C)[C@@H]1[C@H](O)C[C@@H]1[C@@]3(C)CC[C@H](O[C@@H]4O[C@H](CO)[C@@H](O)[C@H](O)[C@H]4O[C@@H]4O[C@H](COC(=O)CC(=O)O)[C@@H](O)[C@H](O)[C@H]4O)C(C)(C)[C@@H]3CC[C@]12C | – | – | – | Active | – |
| CC(C)=CCC[C@](C)(O[C@@H]1O[C@H](CO[C@@H]2OC[C@H](O)[C@H](O)[C@H]2O)[C@@H](O)[C@H](O)[C@H]1O)[C@H]1CC[C@]2(C)[C@@H]1[C@H](O)C[C@@H]1[C@@]3(C)CC[C@H](O[C@@H]4O[C@H](CO)[C@@H](O)[C@H](O)[C@H]4O[C@@H]4O[C@H](CO)[C@@H](O)[C@H](O)[C@H]4O)C(C)(C)[C@@H]3CC[C@]12C [GINSENOSIDE RB2] | 16.8 | 4.7 | – | Active | Active |
| COc1ccc2cc3[n+](cc2c1OC)CCc1cc2c(cc1-3)OCO2 | – | – | Active | – | – |
| CC(C)=CCC[C@](C)(O[C@@H]1O[C@H](CO[C@@H]2O[C@H](CO)[C@@H](O)[C@H](O)[C@H]2O)[C@@H](O)[C@H](O)[C@H]1O)[C@H]1CC[C@]2(C)[C@@H]1[C@H](O)C[C@@H]1[C@@]3(C)CC[C@H](O[C@@H]4O[C@H](CO)[C@@H](O)[C@H](O)[C@H]4O[C@@H]4O[C@H](CO)[C@@H](O)[C@H](O)[C@H]4O)C(C)(C)[C@@H]3CC[C@]12C [GINSENOSIDE RB1] | 16.8 to 2800 | – | – | – | – |

Continued, in another order:

| EC50 [2] [nM] | fold change (FC) [3] | Activity [5] | SMILES | Activity [1] | Activity [4] |
| --- | --- | --- | --- | --- | --- |
| 16.8 to 2800 | 1.7 to 4.7 | – | CC(C)=CCC[C@](C)(O[C@@H]1O[C@H](CO[C@@H]2OC[C@H](O)[C@H](O)[C@H]2O)[C@@H](O)[C@H](O)[C@H]1O)[C@H]1CC[C@]2(C)[C@@H]1[C@H](O)C[C@@H]1[C@@]3(C)CC[C@H](O[C@@H]4O[C@H](CO)[C@@H](O)[C@H](O)[C@H]4O[C@@H]4O[C@H](CO)[C@@H](OC(=O)CC(=O)O)[C@H](O)[C@H]4O)C(C)(C)[C@@H]3CC[C@]12C | – | – |
| 16.8 to 2800 | 1.7 to 4.7 | – | CC(C)=CCC[C@](C)(O[C@@H]1O[C@H](CO)[C@@H](O)[C@H](O)[C@H]1O)[C@H]1CC[C@]2(C)[C@@H]1[C@H](O)C[C@@H]1[C@@]3(C)CC[C@H](O[C@@H]4O[C@H](CO)[C@@H](O)[C@H](O)[C@H]4O[C@@H]4O[C@H](COC(=O)CC(=O)O)[C@@H](O)[C@H](O)[C@H]4O)C(C)(C)[C@@H]3CC[C@]12C | – | – |
| 16.8 to 2800 | 1.7 to 4.7 | – | CC(C)=CCC[C@](C)(O[C@@H]1O[C@H](CO[C@@H]2O[C@H](CO)[C@@H](O)[C@H](O)[C@H]2O)[C@@H](O)[C@H](O)[C@H]1O)[C@H]1CC[C@]2(C)[C@@H]1[C@H](O)C[C@@H]1[C@@]3(C)CC[C@H](O[C@@H]4O[C@H](CO)[C@@H](O)[C@H](O)[C@H]4O[C@@H]4O[C@H](COC(=O)CC(=O)O)[C@@H](O)[C@H](O)[C@H]4O)C(C)(C)[C@@H]3CC[C@]12C | – | – |
| 16.8 to 2800 | 1.7 to 4.7 | – | CC(C)=CCC[C@](C)(O[C@@H]1O[C@H](CO)[C@@H](O)[C@H](O)[C@H]1O)[C@H]1CC[C@]2(C)[C@@H]1[C@H](O)C[C@@H]1[C@@]3(C)CC[C@H](O[C@@H]4O[C@H](CO)[C@@H](O)[C@H](O)[C@H]4O[C@@H]4O[C@H](CO)[C@@H](OC(=O)CC(=O)O)[C@H](O)[C@H]4O)C(C)(C)[C@@H]3CC[C@]12C | – | – |
| 16.8 to 2800 | 1.7 to 4.7 | – | CC(C)=CCC[C@](C)(O[C@@H]1O[C@H](CO[C@@H]2O[C@@H](CO)[C@H](O)[C@H]2O)[C@@H](O)[C@H](O)[C@H]1O)[C@H]1CC[C@]2(C)[C@@H]1[C@H](O)C[C@@H]1[C@@]3(C)CC[C@H](O[C@@H]4O[C@H](CO)[C@@H](O)[C@H](O)[C@H]4O[C@@H]4O[C@H](COC(=O)CC(=O)O)[C@@H](O)[C@H](O)[C@H]4O)C(C)(C)[C@@H]3CC[C@]12C | – | – |
| 16.8 to 2800 | 1.7 to 4.7 | – | CC(C)=CCC[C@](C)(O[C@@H]1O[C@H](CO[C@@H]2O[C@H](CO)[C@@H](OC(=O)CC(=O)O)[C@H](O)[C@H]2O)[C@@H](O)[C@H](O)[C@H]1O)[C@H]1CC[C@]2(C)[C@@H]1[C@H](O)C[C@@H]1[C@@]3(C)CC[C@H](O[C@@H]4O[C@H](CO)[C@@H](O)[C@H](O)[C@H]4O[C@@H]4O[C@H](CO)[C@@H](O)[C@H](O)[C@H]4O)C(C)(C)[C@@H]3CC[C@]12C | – | – |
